Calls of active or inactive are those of the source. The rule behind the calls is not given here. Where only a bound is given, the exact number is not on record here.

A short description of data set [1]: Toxicity in BALB/c mouse model of skin abscess infected with methicillin-resistant Staphylococcus aureus ATCC 33591 assessed as effect on blood urea nitrogen levels at 1.5 to 3 mg/kg injected into shaved area of skin once daily for 4 days. The class given is organism-based. Conditions: in vivo, other, 96 h. The essentials:
(§1)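 Infected BALB/c mice (n=5/group) dosed 1.5 or 3 mg/kg into the infected skin once daily for 4 days; blood collected on day 4 and day 14, centrifuged 3,500 rpm 15 min, serum biochemistry analysed.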

Data set [2] in a line: Cytotoxicity in human HepG2 cells assessed as reduction in cell viability incubated for 24 hrs by MTT assay. The class given is cell-based. In outline:
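MTT assay. HeLa (3×10^3 cells) or HepG2 (4×10^3 cells) seeded in DMEM and grown 24 h, then given compound for a further 24 h. Absorbance read at 570 nm against DMSO wells. GI50 from dose-response fit; three experiments, triplicate wells.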

Data set [3] concerns Staphylococcus aureus. In words: Antivirulence activity against methicillin-resistant Staphylococcus aureus ATCC 33591 infected in BALB/c mouse model of skin abscess assessed as reduction in kidney histopathological changes at 1.5 to 3 mg/kg injected into shaved area of skin once daily for 4 days measured after 12 hrs post last dose by hematoxylin and eosin staining based optical microscopy. The class given is functional, organism-based. In outline: (§2)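 Same MRSA ATCC 33591 skin-abscess model in female BALB/c mice (n=5/group), 40 µL compound at 1.5 or 3 mg/kg injected into the infected shaved skin once daily for 4 days. On day 4 infected skin and heart, liver, spleen, lung, kidney fixed in 4% paraformaldehyde, embedded, sectioned, H&E stained and examined by microscopy; PBS-treated uninfected and vehicle controls.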

The nature of data set [4]: Toxicity in BALB/c mouse model of skin abscess infected with methicillin-resistant Staphylococcus aureus ATCC 33591 assessed as increase in AST levels at 1.5 to 3 mg/kg injected into shaved area of skin once daily for 4 days. The class given is organism-based. Conditions: in vivo, other, 96 h. In outline: as §1
The subject of data set [5] is Staphylococcus aureus. In words: Antivirulence activity against methicillin-resistant Staphylococcus aureus ATCC 33591 infected in BALB/c mouse model of skin abscess assessed as effect on bacterial recovery levels at 1.5 to 3 mg/kg injected into shaved area of skin once daily for 4 days measured after 12 hrs post last dose. It counts as functional, organism-based. The essentials: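 Female BALB/c mice, 6-8 weeks, n=5 per group, backs shaved and depilated 1 day before; 50 µL subcutaneous 1.7 × 10⁹ CFU/mL MRSA ATCC 33591. From 6 h post-infection, 40 µL vehicle, vancomycin 3 mg/kg, or compound 1.5 or 3 mg/kg injected at infection site once daily for 4 days; weight recorded daily. Skin homogenised in saline 12 h after last dose, plated on LB agar 37 °C ≥16 h; log10 CFU/abscess; t-test.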

For data set [6], the target named is T1, ATP-dependent Clp protease proteolytic subunit (Staphylococcus aureus (strain NCTC 8325), UniProt Q2G036).
T1 sequence (Q2G036 whole entry): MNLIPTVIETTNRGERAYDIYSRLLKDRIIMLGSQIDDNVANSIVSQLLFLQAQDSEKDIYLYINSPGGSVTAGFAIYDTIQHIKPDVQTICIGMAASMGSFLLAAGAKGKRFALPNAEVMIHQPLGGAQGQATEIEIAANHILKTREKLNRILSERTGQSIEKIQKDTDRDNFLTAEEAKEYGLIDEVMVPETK
In words: Binding affinity to N-terminal His6-sumo-tagged full length Staphylococcus aureus ClpP expressed in Escherichia coli […] assessed as shifting of melting peak of SaClpP by differential scanning calorimetry analysis. In outline:
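DSC: 0.5 mg/mL (25 µM) SaClpP with 100 µM compound or two-fold dilution series, RT; scanned 30-90 °C at 1 °C/min, buffer-buffer scan subtracted; Tm from thermogram peak maximum; single run.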
In general terms: In DSC, transitions show as peaks or steps in heat flow.

Data set [7] relates to Staphylococcus aureus. In words: Inhibition of virulence-related genes expression in methicillin-resistant Staphylococcus aureus ATCC 33591 assessed as reduction in aur expression at 4 to 16 uM by qPCR analysis relative to control. It counts as functional, organism-based. The essentials:
(§3)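 Total RNA from 2×10⁸ CFU treated MRSA by liquid-nitrogen freeze-thaw and TRIzol; qPCR relative to gyrB endogenous control; three experiments, triplicate wells.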
(In qPCR the cycle at which signal appears reflects the starting amount.)

Data set [8] relates to Staphylococcus aureus. Nature of the data set: Antivirulence activity against methicillin-resistant Staphylococcus aureus ATCC 33591 infected in BALB/c mouse model of skin abscess assessed as reduction in liver histopathological changes at 1.5 to 3 mg/kg injected into shaved area of skin once daily for 4 days measured after 12 hrs post last dose by hematoxylin and eosin staining based optical microscopy. The class given is functional, organism-based. In outline: as §2

Data set [9] concerns Staphylococcus aureus. Nature of the data set: Inhibition of virulence-related genes expression in methicillin-resistant Staphylococcus aureus ATCC 33591 assessed as reduction in RNAIII effector, expression at 16 uM by qPCR analysis relative to control. It counts as functional. In outline: as §3
The target in data set [10] is T1, ATP-dependent Clp protease proteolytic subunit. In words: Inhibition of ClpP in methicillin-resistant Staphylococcus aureus ATCC 33591 assessed as reduction in bacteria-induced hemolysis of sheep erythrocytes by measuring hemoglobin release incubated for 15 mins.
In data set [11] the test system is Staphylococcus aureus. Nature of the data set: Inhibition of virulence-related genes expression in methicillin-resistant Staphylococcus aureus ATCC 33591 assessed as reduction in psm expression at 4 to 16 uM by qPCR analysis relative to control. It counts as functional, organism-based. The essentials:
as §3

The nature of data set [12]: Toxicity in BALB/c mouse model of skin abscess infected with methicillin-resistant Staphylococcus aureus ATCC 33591 assessed as increase in AST levels at 1.5 to 3 mg/kg injected into shaved area of skin once daily for 4 days measured on day 14. It counts as organism-based. Conditions: in vivo, other, 96 h. In outline:
as §1

A short description of data set [13]: Toxicity in BALB/c mouse model of skin abscess infected with methicillin-resistant Staphylococcus aureus ATCC 33591 assessed as effect on alanine transaminase levels at 1.5 to 3 mg/kg injected into shaved area of skin once daily for 4 days. The class given is organism-based. Conditions: in vivo, other, 96 h. The essentials:
as §1

Data set [14] can be described thus: Toxicity in BALB/c mouse model of skin abscess infected with methicillin-resistant Staphylococcus aureus ATCC 33591 assessed as effect on creatinine levels at 1.5 to 3 mg/kg injected into shaved area of skin once daily for 4 days. Conditions: in vivo, other, 96 h. The class given is organism-based. The essentials:
as §1

For data set [15], the system named is Staphylococcus aureus. In words: Antivirulence activity against methicillin-resistant Staphylococcus aureus ATCC 33591 infected in BALB/c mouse model of skin abscess assessed as reduction in heart histopathological changes at 1.5 to 3 mg/kg injected into shaved area of skin once daily for 4 days measured after 12 hrs post last dose by hematoxylin and eosin staining based optical microscopy. It counts as functional, organism-based. In outline:
as §2

The subject of data set [16] is Staphylococcus aureus. Nature of the data set: Antivirulence activity against methicillin-resistant Staphylococcus aureus ATCC 33591 infected in BALB/c mouse model of skin abscess assessed as reduction in spleen histopathological changes at 1.5 to 3 mg/kg injected into shaved area of skin once daily for 4 days measured after 12 hrs post last dose by hematoxylin and eosin staining based optical microscopy. The class given is functional, organism-based. In outline:
as §2

Data set [17] has as its system Staphylococcus aureus. Nature of the data set: Antivirulence activity against methicillin-resistant Staphylococcus aureus ATCC 33591 infected in BALB/c mouse model of skin abscess assessed as reduction in skin inflammation at 1.5 to 3 mg/kg injected into shaved area of skin once daily for 4 days measured after 12 hrs post last dose by hematoxylin and eosin staining based optical microscopy. It counts as functional, organism-based. In outline:
as §2

In the case of `CC(C)C[C@H](NC(=O)[C@H](Cc1c[nH]c2ccccc12)NC(=O)c1cc(Cl)ccc1Cl)B(O)O`, the Activity result in data set [1] is given as “Non-Toxic”; in data set [4], “Toxic”; in data set [12] it was “Non-Toxic”; in data set [13], “Non-Toxic”; in data set [14], “Non-Toxic”. Also, the GI50 at 24 h in [2] is 83.4 µM. The result in [3], in [5], in data set [8], in data set [15], in [16] and in data set [17] was Active. Further, the EC50 in [6] stood at 1.27 µM; in data set [10], 1.4 µM. Besides, the inhibition result in data set [7] and in data set [11] was “Active” each time. Moreover, in [9], the “fold change (FC)” value is on record as above 10.

Usually GI50 stands for the concentration at which growth is held to half of that of the control.
